According to ChEMBL document CHEMBL2380244, “Optimized chemical probes for REV-ERBα” (J Med Chem, 2013):
Activity calls are given as the source filed them. The calls are words filed in the database; no cut-off is given here.

Assays:
[1] = biological target: T1, Nuclear receptor subfamily 1 group D member 1 (Homo sapiens, UniProt P20393); experiment: Agonist activity at biotinylated REV-ERBalpha (unknown origin) assessed as increase in biotinylated NCOR peptide recruitment after 1 hr by FRET assay
T1 sequence (P20393 whole entry): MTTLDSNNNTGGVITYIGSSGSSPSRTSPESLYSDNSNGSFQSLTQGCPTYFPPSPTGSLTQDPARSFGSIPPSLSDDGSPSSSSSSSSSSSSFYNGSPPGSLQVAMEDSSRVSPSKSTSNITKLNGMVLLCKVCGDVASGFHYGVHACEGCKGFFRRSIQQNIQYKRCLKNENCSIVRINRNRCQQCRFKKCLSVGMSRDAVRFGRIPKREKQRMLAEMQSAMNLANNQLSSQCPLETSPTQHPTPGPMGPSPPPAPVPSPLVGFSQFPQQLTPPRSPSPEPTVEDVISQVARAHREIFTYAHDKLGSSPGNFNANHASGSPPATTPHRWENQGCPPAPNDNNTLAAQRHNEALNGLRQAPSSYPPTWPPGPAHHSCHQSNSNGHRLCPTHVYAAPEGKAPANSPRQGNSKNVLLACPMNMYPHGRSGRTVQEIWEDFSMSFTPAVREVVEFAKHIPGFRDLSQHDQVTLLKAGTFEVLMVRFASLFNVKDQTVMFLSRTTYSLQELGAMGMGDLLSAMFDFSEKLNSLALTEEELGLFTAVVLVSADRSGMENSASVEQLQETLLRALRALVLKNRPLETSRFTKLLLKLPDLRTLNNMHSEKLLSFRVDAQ
Outline: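 TR-FRET: 20 nM biotinylated REV-ERBα pre-complexed with 10 nM APC-streptavidin, excess biotin added, then mixed with 20 nM biotinylated NCOR1 on 10 nM Eu-streptavidin. MOPS pH 7.5 buffer with NaF, CHAPS, BSA and 10 mM DTT. Added to compound (serial DMSO dilutions of 10 mM stocks), 1 h at RT, Eu/APC read. Data normalized to basal and minimal HTRF, fitted to a 4-parameter logistic.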

[2] = species: Homo sapiens; experiment: Selectivity ratio of IC50 for LXRalpha (unknown origin) to EC50 for biotinylated REV-ERBalpha (unknown origin)
[3] = biological target: T2, Oxysterols receptor LXR-alpha (Homo sapiens, UniProt Q13133); experiment: Binding affinity to LXRalpha (unknown origin) by radioligand displacement assay
T2 sequence (Q13133 whole entry): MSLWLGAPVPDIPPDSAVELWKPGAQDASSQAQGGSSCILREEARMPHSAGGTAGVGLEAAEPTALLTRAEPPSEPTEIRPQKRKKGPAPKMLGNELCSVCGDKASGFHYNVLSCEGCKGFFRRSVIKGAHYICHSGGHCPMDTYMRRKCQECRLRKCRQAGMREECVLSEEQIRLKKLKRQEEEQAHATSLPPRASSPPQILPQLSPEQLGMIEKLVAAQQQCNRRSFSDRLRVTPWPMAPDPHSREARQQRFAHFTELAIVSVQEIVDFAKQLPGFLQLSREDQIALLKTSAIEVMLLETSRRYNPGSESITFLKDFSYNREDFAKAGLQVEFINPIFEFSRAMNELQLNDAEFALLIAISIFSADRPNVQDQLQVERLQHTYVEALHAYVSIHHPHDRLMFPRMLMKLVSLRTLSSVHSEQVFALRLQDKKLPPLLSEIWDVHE

[4] = system: THP-1; experiment: Cytotoxicity against human THP1 cells assessed as cell viability measured ATP level at 10 uM after 6 hrs by celltiter-glo assay; assay type: cell-based; details: thp-1, 6 h
Outline: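 THP-1 cells incubated six hours with compound. CellTiter-Glo added for 15 min, then luminescence read.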

[5] = biological target: T3, Nuclear receptor subfamily 1 group D member 1 (Homo sapiens) (UniProt P20393); experiment: Agonist activity at REV-ERBalpha in human U2OS cells assessed as delay of peak of second cycle at 20 uM by luciferase reporter gene assay relative to DMSO-treated control; assay type: cell-based
T3 sequence (whole entry): T1 sequence (P20393 whole entry)
Outline: (§1)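 U2OS cells stably carrying a mouse Bmal1-promoter luciferase reporter (hygromycin-selected clone) seeded at confluence in 384-well format. Rhythms synchronized by media change and checked over 48 h. Compound added, then bioluminescence recorded in real time every 20 min for 72 h in a temperature-controlled luminometer. Cells then washed and recovery oscillations in full growth medium monitored as a toxicity counter-screen.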

[6] = biological target: T3, Nuclear receptor subfamily 1 group D member 1 (Homo sapiens); experiment: Agonist activity at REV-ERBalpha in human THP1 cells assessed as downregulation of LPS-stimulated IL-6 mRNA expression at 1 uM after 6 hrs by RT-qPCR analysis; assay type: cell-based; details: THP-1
Outline: (§2)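 THP-1 cells (RPMI1640 + 10% FBS, kept at 3×10^5–8×10^5 cells/mL) stimulated with LPS 10 mcg/mL with DMSO or compound at 1 μM, in triplicate. After six hours the cells were lysed and transcripts quantified by RT-qPCR against TATA box binding protein as housekeeping gene. Groups compared by one-way ANOVA with post-hoc Dunnett's.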

[7] = biological target: T3, Nuclear receptor subfamily 1 group D member 1 (Homo sapiens); experiment: Agonist activity at REV-ERBalpha in human U2OS cells assessed as suppression of BMAL1 expression at 20 uM after 40 hrs by luciferase reporter gene assay relative to DMSO-treated control; assay type: cell-based; outline: as §1
[8] = biological target: T4, Oxysterols receptor LXR-alpha (Homo sapiens) (UniProt Q13133); experiment: Agonist activity at LXRalpha in human THP1 cells assessed as effect on LPS-stimulated ABCA1 mRNA expression at 1 uM after 6 hrs by RT-qPCR analysis; assay type: cell-based; details: THP-1; outline: as §2
T4 sequence (whole entry): T2 sequence (Q13133 whole entry)

[9] = biological target: T3, Nuclear receptor subfamily 1 group D member 1 (Homo sapiens); experiment: Agonist activity at REV-ERBalpha in human U2OS cells assessed as suppression of BMAL1 oscillation measured for 72 hrs by luciferase reporter gene assay; assay type: cell-based; outline: as §1
[10] = biological target: T3, Nuclear receptor subfamily 1 group D member 1 (Homo sapiens); experiment: Agonist activity at biotinylated REV-ERBalpha (unknown origin) assessed as biotinylated PGC1-beta peptide recruitment after 20 mins by Greiner assay
Outline: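 Biotinylated peptides (final 20 nM) with Eu-W1024 streptavidin (final 20 nM), 20 min RT. Biotinylated REV-ERBα (20 nM) with APC-streptavidin (10 nM), 20 min RT, then 20-fold excess biotin, 15 min RT. Receptor solution added to peptide plates, Eu/APC TR-FRET read. Four wells per peptide averaged, with standard deviation.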

Row | Compound | EC50 [1] | Ratio IC50/EC50 [2] | IC50 [3] | Activity [4] | TIME [5] | Activity [6] | Activity [7] | Activity [8] | Activity [9] | Activity [10]
1 | N#Cc1ccc(CN(Cc2ccc(F)cc2)Cc2cccnc2)s1 | 0.2 µM |  |  |  |  |  |  |  |  | 
2 | COc1ccc(CN(Cc2cccnc2)Cc2ccc(C#N)s2)cc1 | 0.63 µM | > 160 | > 100 µM |  |  |  |  |  |  | 
3 | O=[N+]([O-])c1ccc(CN(Cc2ccccc2)Cc2ccc(Cl)cc2)s1 | 0.1 µM | > 1000 | > 100 µM |  |  |  |  |  |  | 
4 | N#Cc1ccc(CN(Cc2ccc(Cl)cc2)Cc2cccnc2)s1 | 0.2 µM |  | 20 µM | Non-toxic | 0 h | Active | 23% | inactive |  | 
5 | O=[N+]([O-])c1ccc(CN(Cc2ccc(Cl)cc2)Cc2ccccc2F)s1 | 0.063 µM | 320 | 20 µM |  | 0 h |  | 38% |  |  | 
6 | N#Cc1ccc(CN(Cc2cccnc2)Cc2ccc(F)c(F)c2)s1 | 0.2 µM | 79 | 16 µM | Non-toxic | 0 h | Active | 37% | inactive |  | 
7 | Cc1ccccc1CN(Cc1cccnc1)Cc1ccc([N+](=O)[O-])s1 | 0.2 µM | 160 | 32 µM |  | 0 h |  | 37% |  |  | 
8 | Cc1sc(CN(Cc2ccc(Cl)cc2)Cc2cccnc2)cc1Br | 0.25 µM | 130 | 32 µM |  | 0 h |  | 16% |  |  | 
9 | O=[N+]([O-])c1ccc(CN(Cc2ccc(F)cc2)Cc2cccnc2)s1 | 0.16 µM | 250 | 40 µM | Non-toxic | 0 h | Active | 14% | inactive |  | 
10 | CC(C)CCN(Cc1ccc(Cl)cc1)Cc1ccc([N+](=O)[O-])s1 | 0.16 µM | 100 | 16 µM |  | 0 h |  | 21% |  |  | 
11 | N#Cc1ccc(CN(Cc2cccnc2)Cc2ccccc2F)s1 | > 50 µM |  | 32 µM |  | 0 h |  | 6% |  |  | 
12 | N#Cc1ccc(CN(Cc2cccnc2)Cc2cc(F)ccc2F)s1 | 0.63 µM | 10 | 6.3 µM |  | 0 h |  | 27% |  |  | 
13 | Clc1ccc(CN(Cc2cccnc2)Cc2sccc2-n2cccc2)cc1 | 0.63 µM | 63 | 40 µM |  | 0 h |  | 30% |  |  | 
14 | Clc1ccc(CN(Cc2cccnc2)Cc2ncc[nH]2)cc1 | > 50 µM |  | > 100 µM |  |  |  |  |  |  | 
15 | Cc1cccc(CN(Cc2cccnc2)Cc2ccc([N+](=O)[O-])s2)c1 | 0.2 µM | 130 | 25 µM |  | 0.8 h |  | 41% |  |  | 
16 | Cc1ccc(CN(Cc2cccnc2)Cc2ccc([N+](=O)[O-])s2)cc1 | 0.16 µM | 250 | 40 µM |  | 0 h |  | 23% |  |  | 
17 | Cc1cc(Cl)ccc1CN(Cc1ccc(Cl)cc1)Cc1ccc([N+](=O)[O-])s1 | 0.05 µM | 1260 | 63 µM | Non-toxic | 0 h | Active | 21% | inactive | Dose-dependent effect | 
18 | Clc1ccc(CN(Cc2cccnc2)Cc2cc3ccccc3s2)cc1 | 0.4 µM | 100 | 40 µM |  | 0 h |  | 24% |  |  | 
19 | Clc1ccc(CN(Cc2cccnc2)Cc2nccs2)cc1 | > 50 µM |  | 50 µM |  |  |  |  |  |  | 
20 | O=[N+]([O-])c1ccc(CN(Cc2cccnc2)Cc2cccc(C(F)(F)F)c2)s1 | 0.4 µM | 40 | 16 µM |  |  |  |  |  |  | 
21 | COc1ccc(CN(Cc2cccnc2)Cc2ccc([N+](=O)[O-])s2)cc1 | 0.2 µM | 160 | 32 µM |  |  |  |  |  |  | 
22 | O=[N+]([O-])c1ccc(CN(Cc2ccc(Cl)cc2)Cc2cccnc2)s1 | 0.16 µM | 79 | 13 µM |  |  |  |  |  |  | 
23 | COc1cccc(CN(Cc2cccnc2)Cc2ccc([N+](=O)[O-])s2)c1 | 0.4 µM | 25 | 10 µM |  | 0.5 h |  | 42% |  |  | 
24 | CCOC(=O)N1CCC(CN(Cc2ccc(Cl)cc2)Cc2ccc([N+](=O)[O-])s2)C1 (stereo not drawn) |  |  |  |  | 1.3 h |  | 14% |  |  | Dose-dependent effect
25 | CCCCCNC(=O)N1CCC(CN(Cc2ccc(Cl)cc2)Cc2ccc([N+](=O)[O-])s2)C1 (stereo not drawn) [SR9011] | > 50 µM |  |  |  | 1.3 h |  | 20% |  |  | Dose-dependent effect
